Data as given in ChEMBL document CHEMBL3244175, “Experimental antiulcer drugs. 2. 2-Substituted 2,4,5,6-tetrahydro-1,3,4,6,6-pentamethylcyclopenta[c]pyrrole-4-carboxamides” (1977).
Activity calls are given as the source filed them. No cut-off for these calls is given here.

How the values were obtained:
[1] = tested on: Rattus norvegicus; assay: Antisecretory activity in 5-hrs pyloric ligated rat assessed as pH of gastric contents at 100 mg/kg, po administered 2 hrs prior to pyloric ligation measured after 1 hr (reference value: 1.1 no-unit); type: functional, Stomach
[2] = tested on: Rattus norvegicus; assay: Antisecretory activity in 5-hrs pyloric ligated rat assessed as pH of gastric contents at 25 mg/kg, po administered 2 hrs prior to pyloric ligation measured after 1 hr (reference value: 1.07 +/- 0.01 no-unit); type: functional, Stomach
In short: (§1)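 Rats given a single po dose (12.5–100 mg/kg) 2 h before a 5-h pyloric ligation. Gastric secretion was assayed for pH, volume (mL/100 g) and total acid output ([…]), with % inhibition relative to controls. Groups had 5–15 rats, with 39 controls. Values are means ± SE from several experiments, and significance versus control was taken at p < 0.05 or 0.01.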

[3] = tested on: Rattus norvegicus; assay: Antisecretory activity in 5-hrs pyloric ligated rat assessed as pH of gastric contents at 12.5 mg/kg, po administered 2 hrs prior to pyloric ligation measured after 1 hr (reference value: 1.07 +/- 0.01 no-unit); type: functional, Stomach; in short: as §1
[4] = tested on: Rattus norvegicus; assay: Antisecretory activity in 5-hrs pyloric ligated rat assessed as pH of gastric contents at 50 mg/kg, po administered 2 hrs prior to pyloric ligation measured after 1 hr (reference value: 1.07 +/- 0.01 no-unit); type: functional, Stomach; in short: as §1
[5] = tested on: Rattus norvegicus; assay: Antisecretory activity in 5-hrs pyloric ligated rat assessed as pH of gastric contents at 100 mg/kg, po administered 2 hrs prior to pyloric ligation measured after 1 hr (reference value: 1.07 to 1.1 no-unit); type: functional, Stomach
[6] = tested on: Rattus norvegicus; assay: Antisecretory activity in 5-hrs pyloric ligated rat assessed as volume of gastric secretion at 12.5 mg/kg, po administered 2 hrs prior to pyloric ligation measured per 100 gm of tissue (reference value: 4.05 +/- 0.21 ml); type: functional, Stomach; in short: as §1
[7] = tested on: Rattus norvegicus; assay: Antisecretory activity in 5-hrs pyloric ligated rat assessed as volume of gastric secretion at 25 mg/kg, po administered 2 hrs prior to pyloric ligation measured per 100 gm of tissue (reference value: 4.05 +/- 0.21 ml); type: functional, Stomach; in short: as §1
[8] = tested on: Rattus norvegicus; assay: Antisecretory activity in 5-hrs pyloric ligated rat assessed as volume of gastric secretion at 50 mg/kg, po administered 2 hrs prior to pyloric ligation measured per 100 gm of tissue (reference value: 4.05 +/- 0.21 ml); type: functional, Stomach; in short: as §1
[9] = tested on: Rattus norvegicus; assay: Antisecretory activity in 5-hrs pyloric ligated rat assessed as volume of gastric secretion at 100 mg/kg, po administered 2 hrs prior to pyloric ligation measured per 100 gm of tissue (reference value: 4.05 +/- 0.21 ml); type: functional, Stomach; in short: as §1
[10] = tested on: Rattus norvegicus; assay: Antisecretory activity in 5-hrs pyloric ligated rat assessed as inhibition of total acid output at 12.5 mg/kg, po administered 2 hrs prior to pyloric ligation (reference value: 0%); type: functional; in short: as §1
[11] = tested on: Rattus norvegicus; assay: Antisecretory activity in 5-hrs pyloric ligated rat assessed as inhibition of total acid output at 25 mg/kg, po administered 2 hrs prior to pyloric ligation (reference value: 0%); type: functional; in short: as §1
[12] = tested on: Rattus norvegicus; assay: Antisecretory activity in 5-hrs pyloric ligated rat assessed as inhibition of total acid output at 50 mg/kg, po administered 2 hrs prior to pyloric ligation (reference value: 0%); type: functional; in short: as §1
[13] = tested on: Rattus norvegicus; assay: Antisecretory activity in 5-hrs pyloric ligated rat assessed as inhibition of total acid output at 100 mg/kg, po administered 2 hrs prior to pyloric ligation (reference value: 0%); type: functional; in short: as §1
[14] = tested on: Canis familiaris; assay: Antisecretory activity in histamine-stimulated dog assessed as pH of gastric contents at 1.6 mg/kg, po administered 18 and 2 hrs prior to histamine challenge (reference value: 1 no-unit); type: functional, Canis lupus familiaris, Stomach
[15] = tested on: Canis familiaris; assay: Antisecretory activity in histamine-stimulated dog assessed as pH of gastric contents at 3.1 mg/kg, po administered 18 and 2 hrs prior to histamine challenge (reference value: 1 no-unit); type: functional, Canis lupus familiaris, Stomach
[16] = tested on: Canis familiaris; assay: Antisecretory activity in histamine-stimulated dog assessed as pH of gastric contents at 6.2 mg/kg, po administered 18 and 2 hrs prior to histamine challenge (reference value: 1 no-unit); type: functional, Canis lupus familiaris, Stomach
[17] = tested on: Canis familiaris; assay: Antisecretory activity in histamine-stimulated dog assessed as pH of gastric contents at 12.5 mg/kg, po administered 18 and 2 hrs prior to histamine challenge (reference value: 1 no-unit); type: functional, Canis lupus familiaris, Stomach
[18] = tested on: Canis familiaris; assay: Antisecretory activity in histamine-stimulated dog assessed as pH of gastric contents at 25 mg/kg, po administered 18 and 2 hrs prior to histamine challenge (reference value: 1 no-unit); type: functional, Canis lupus familiaris, Stomach
[19] = tested on: Canis familiaris; assay: Antisecretory activity in histamine-stimulated dog assessed as volume of gastric secretion at 1.6 mg/kg, po administered 18 and 2 hrs prior to histamine challenge measured per 15 mins (reference value: 14.7 ml); type: functional, Canis lupus familiaris, Stomach
[20] = tested on: Canis familiaris; assay: Antisecretory activity in histamine-stimulated dog assessed as volume of gastric secretion at 3.1 mg/kg, po administered 18 and 2 hrs prior to histamine challenge measured per 15 mins (reference value: 14.7 ml); type: functional, Canis lupus familiaris, Stomach
[21] = tested on: Canis familiaris; assay: Antisecretory activity in histamine-stimulated dog assessed as volume of gastric secretion at 6.2 mg/kg, po administered 18 and 2 hrs prior to histamine challenge measured per 15 mins (reference value: 14.7 ml); type: functional, Canis lupus familiaris, Stomach
[22] = tested on: Canis familiaris; assay: Antisecretory activity in histamine-stimulated dog assessed as volume of gastric secretion at 12.5 mg/kg, po administered 18 and 2 hrs prior to histamine challenge measured per 15 mins (reference value: 14.7 ml); type: functional, Canis lupus familiaris, Stomach
[23] = tested on: Canis familiaris; assay: Antisecretory activity in histamine-stimulated dog assessed as volume of gastric secretion at 25 mg/kg, po administered 18 and 2 hrs prior to histamine challenge measured per 15 mins (reference value: 14.7 ml); type: functional, Canis lupus familiaris, Stomach
[24] = tested on: Canis familiaris; assay: Antisecretory activity in histamine-stimulated dog assessed as inhibition of total acid output at 1.6 mg/kg, po administered 18 and 2 hrs prior to histamine challenge (reference value: 0%); type: functional; conditions: Canis lupus familiaris
[25] = tested on: Canis familiaris; assay: Antisecretory activity in histamine-stimulated dog assessed as inhibition of total acid output at 3.1 mg/kg, po administered 18 and 2 hrs prior to histamine challenge (reference value: 0%); type: functional; conditions: Canis lupus familiaris
[26] = tested on: Canis familiaris; assay: Antisecretory activity in histamine-stimulated dog assessed as inhibition of total acid output at 6.2 mg/kg, po administered 18 and 2 hrs prior to histamine challenge (reference value: 0%); type: functional; conditions: Canis lupus familiaris
[27] = tested on: Canis familiaris; assay: Antisecretory activity in histamine-stimulated dog assessed as inhibition of total acid output at 12.5 mg/kg, po administered 18 and 2 hrs prior to histamine challenge (reference value: 0%); type: functional; conditions: Canis lupus familiaris
[28] = tested on: Canis familiaris; assay: Antisecretory activity in histamine-stimulated dog assessed as inhibition of total acid output at 25 mg/kg, po administered 18 and 2 hrs prior to histamine challenge (reference value: 0%); type: functional; conditions: Canis lupus familiaris
[29] = species: Mus musculus; assay: Anticholinergic activity in mouse assessed as induction of mydriasis; type: functional, organism-based
[30] = tested on: Heart; assay: Anticholinergic activity in guinea pig auricle assessed as carbamylcholine-induced depression of heart rate after 5 mins; type: functional, tissue-based; conditions: Cavia porcellus
In short: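 Isolated guinea pig auricles in Krebs-Henseleit solution at 35 °C. Compound dissolved in Me2SO-H2O, added to the bath, and left on the tissue for 5 min. Read-out was the dose-related carbamylcholine-induced fall in spontaneous heart rate.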

[31] = tested on: Trachea; assay: Anticholinergic activity in guinea pig trachea assessed as carbamylcholine-induced constriction at 10 uM; type: functional, tissue-based; conditions: Cavia porcellus
In short: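 Guinea pig trachea set up in the same bath system as the auricle preparation. Compound in Me2SO-H2O was added to the bath at 10^-5 M. Read-out was the dose-related response to carbamylcholine.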

[32] = biological target: Histamine H2 receptor (Cavia porcellus) (UniProt P47747); assay: Inhibition of histamine H2 receptor in guinea pig atria assessed as inhibition of histamine response
Chain of Histamine H2 receptor (Cavia porcellus) (P47747 whole entry): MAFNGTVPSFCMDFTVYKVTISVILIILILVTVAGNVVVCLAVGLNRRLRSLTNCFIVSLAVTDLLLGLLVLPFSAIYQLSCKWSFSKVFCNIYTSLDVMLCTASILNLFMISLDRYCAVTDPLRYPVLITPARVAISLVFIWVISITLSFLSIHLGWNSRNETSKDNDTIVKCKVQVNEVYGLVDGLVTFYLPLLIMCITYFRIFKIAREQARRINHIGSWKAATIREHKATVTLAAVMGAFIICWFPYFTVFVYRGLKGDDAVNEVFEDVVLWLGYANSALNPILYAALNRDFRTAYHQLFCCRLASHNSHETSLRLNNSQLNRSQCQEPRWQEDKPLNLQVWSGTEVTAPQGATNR

[33] = tested on: Rattus norvegicus; assay: Antisecretory activity in po dosed 5-hrs pyloric ligated rat assessed as increase in pH of gastric secretions administered 2 hrs prior to pyloric ligation measured after 1 hr; type: functional, organism-based; conditions: Stomach; in short: as §1
[34] = tested on: Rattus norvegicus; assay: Antisecretory activity in po dosed 5-hrs pyloric ligated rat assessed as decrease in volume of gastric secretions administered 2 hrs prior to pyloric ligation; type: functional, organism-based; conditions: Stomach; in short: as §1
[35] = tested on: Rattus norvegicus; assay: Antisecretory activity in po dosed 5-hrs pyloric ligated rat assessed as decrease in total acidity of gastric secretions administered 2 hrs prior to pyloric ligation; type: functional, organism-based; conditions: Stomach; in short: as §1
[36] = tested on: Canis familiaris; assay: Antisecretory activity in po dosed histamine-stimulated dog assessed as increase in pH of gastric secretions administered 18 and 2 hrs prior to histamine challenge; type: functional, organism-based; conditions: Canis lupus familiaris; Stomach
[37] = tested on: Canis familiaris; assay: Antisecretory activity in po dosed histamine-stimulated dog assessed as decrease in volume of gastric secretions administered 18 and 2 hrs prior to histamine challenge; type: functional, organism-based; conditions: Canis lupus familiaris; Stomach
[38] = tested on: Canis familiaris; assay: Antisecretory activity in po dosed histamine-stimulated dog assessed as decrease in total acidity of gastric secretions administered 18 and 2 hrs prior to histamine challenge; type: functional, organism-based; conditions: Canis lupus familiaris; Stomach

Cc1c2c(c(C)n1Cc1ccccc1)C(C)(C(N)=O)CC2(C)C (stereo unspecified)
pH [1]: 1

Cc1c2c(c(C)n1-c1ccccc1Cl)C(C)(C(N)=O)CC2(C)C (stereo unspecified)
pH [1]: 1.1

Cc1c2c(c(C)n1-c1ccc(F)cc1)C(C)(C(N)=O)CC2(C)C (stereo unspecified)
pH [1]: 1.4

Cc1c2c(c(C)n1C1CC1)C(C)(C(N)=O)CC2(C)C (stereo unspecified)
pH [1]: 3.7

Cc1cccc(-n2c(C)c3c(c2C)C(C)(C(N)=O)CC3(C)C)c1 (stereo unspecified)
pH [1]: 1.2

Cc1c2c(c(C)n1C(C)C)C(C)(C(N)=O)CC2(C)C (stereo unspecified)
pH [1]: 1.8

Cc1ccc(-n2c(C)c3c(c2C)C(C)(C(N)=O)CC3(C)C)cc1 (stereo unspecified)
pH [1]: 1.1

Cc1c2c(c(C)n1CC1CC1)C(C)(C(N)=O)CC2(C)C (stereo unspecified)
pH [1]: 5.1

CCn1c(C)c2c(c1C)C(C)(C(N)=O)CC2(C)C (stereo unspecified)
pH [1]: 4.8

Cc1c2c(c(C)n1C1CCC1)C(C)(C(N)=O)CC2(C)C (stereo unspecified)
pH [1]: 2.2

CCCCn1c(C)c2c(c1C)C(C)(C(N)=O)CC2(C)C (stereo unspecified)
pH [1]: 2.5

Cc1c2c(c(C)n1-c1cccc(Cl)c1)C(C)(C(N)=O)CC2(C)C (stereo unspecified)
pH [1]: 1.1

Cc1[nH]c(C)c2c1C(C)(C)CC2(C)C(N)=O (stereo unspecified)
pH [1]: 1.4

Cc1c2c(c(C)n1C1CCCC1)C(C)(C(N)=O)CC2(C)C (stereo unspecified)
pH [1]: 1.3

CN/C(=N\CCSCc1nc[nH]c1C)NC#N [CIMETIDINE]
pH [1]: 2.1

Cc1c2c(c(C)n1C)C(C)(C(N)=O)CC2(C)C (stereo unspecified)
pH [1]: 4.2

Cc1c2c(c(C)n1-c1ccc(Cl)cc1)C(C)(C(N)=O)CC2(C)C (stereo unspecified)
pH [1]: 1.2

Cc1ccccc1-n1c(C)c2c(c1C)C(C)(C(N)=O)CC2(C)C (stereo unspecified)
pH [1]: 1

Cc1c2c(c(C)n1-c1ccccc1)C(C)(C(N)=O)CC2(C)C (stereo unspecified)
pH [2]: 1.83
pH [3]: 1.34
pH [4]: 3.28
pH [5]: 6.2
Activity [6]: 2.66 mL
Activity [7]: 2.16 mL
Activity [8]: 1.66 mL
Activity [9]: 1.19 mL
inhibition in vivo at 12.5 mg/kg [10]: 41%
inhibition in vivo at 25 mg/kg [11]: 52%
inhibition in vivo at 50 mg/kg [12]: 75%
inhibition in vivo at 100 mg/kg [13]: 100%
pH [14]: 1.2
pH [15]: 1.8
pH [16]: 3.9
pH [17]: 4.7
pH [18]: 6.7
Activity [19]: 11.9 mL
Activity [20]: 3.8 mL
Activity [21]: 2 mL
Activity [22]: 4.8 mL
Activity [23]: 2.4 mL
inhibition in vivo at 1.6 mg/kg [24]: 49%
inhibition in vivo at 3.1 mg/kg [25]: 84%
inhibition in vivo at 6.2 mg/kg [26]: 95%
inhibition in vivo at 12.5 mg/kg [27]: 88%
inhibition in vivo at 25 mg/kg [28]: 93%
Activity [29]: inactive
Activity [30]: inactive
Activity [31]: inactive
inhibition [32]: Active
Activity [33]: Dose-dependent effect
inhibition [34]: Dose-dependent effect
inhibition [35]: Dose-dependent effect
Activity [36]: Dose-dependent effect
inhibition [37]: Dose-dependent effect
inhibition [38]: Dose-dependent effect

CCCn1c(C)c2c(c1C)C(C)(C(N)=O)CC2(C)C (stereo unspecified)
pH [1]: 5.3
